Screens deposited in PubChem BioAssay by several laboratories.
Only a selection was taken, and hits are over-represented in it overall.
CD11b adhes enh = enhancers of CD11b/CD18 adhesion to fibrinogen, primary screen, K562 cells, luminescence; ATPlite luminescence; AID 1499, 2009; 93,000 tested, 0.07% active; activation, % at 10 µM; Integrin beta-2 (Homo sapiens) + Integrin alpha-M (Homo sapiens), P05107+P11215;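 active = 10 µM primary screen giving 50% or more activity, confirmed by 40% or more on retest at that dose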
Target sequence (P05107 whole entry, looked up, other chains not shown): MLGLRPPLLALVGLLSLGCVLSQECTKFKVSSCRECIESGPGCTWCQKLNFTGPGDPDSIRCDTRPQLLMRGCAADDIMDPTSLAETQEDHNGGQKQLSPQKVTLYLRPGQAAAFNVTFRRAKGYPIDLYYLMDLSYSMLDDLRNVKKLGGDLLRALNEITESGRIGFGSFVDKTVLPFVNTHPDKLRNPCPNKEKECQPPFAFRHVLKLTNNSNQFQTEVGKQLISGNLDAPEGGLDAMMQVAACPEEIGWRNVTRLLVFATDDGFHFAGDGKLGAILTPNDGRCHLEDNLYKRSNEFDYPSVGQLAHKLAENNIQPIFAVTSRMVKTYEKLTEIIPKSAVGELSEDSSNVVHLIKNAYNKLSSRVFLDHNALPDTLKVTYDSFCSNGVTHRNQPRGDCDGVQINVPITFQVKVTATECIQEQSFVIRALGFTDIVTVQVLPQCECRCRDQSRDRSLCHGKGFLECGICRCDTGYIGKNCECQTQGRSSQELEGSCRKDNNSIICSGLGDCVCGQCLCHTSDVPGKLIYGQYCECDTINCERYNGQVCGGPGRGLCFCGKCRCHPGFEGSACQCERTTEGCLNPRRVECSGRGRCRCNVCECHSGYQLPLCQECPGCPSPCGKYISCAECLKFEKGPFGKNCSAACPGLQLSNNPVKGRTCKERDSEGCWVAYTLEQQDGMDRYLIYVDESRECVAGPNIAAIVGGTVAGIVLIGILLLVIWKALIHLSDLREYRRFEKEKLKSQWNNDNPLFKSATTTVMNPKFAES
Phagocyt inh = inhibitors of macrophage phagocytosis, primary screen, imaging, J774A.1 cells, IgG beads; J774A.1 macrophage IgG-bead phagocytosis; inhibition, % at 5 µM; AID 1029, 2008; 110,000 tested, 0.07% active;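 active = inhibition above the mean of the plate negative controls plus 5 SD, cut at about 13% in these data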;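 also: phagocytic index as fraction of beads internalized from green versus red external bead signal; plate controls were DMSO negative control for no effect and cytochalasin-D positive control for full effect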
Mac1 fbg inh = inhibitors of CD11b/CD18 adhesion to fibrinogen, primary screen, K562 cells, luminescence; Integrin beta-2 (Homo sapiens) + Integrin alpha-M (Homo sapiens), P05107+P11215; ATPlite luminescence; Mn2+ added to activate the integrin; inhibition, % at 10 µM; 93,000 tested, 0.54% active;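 active = primary inhibition of 50% or more at 10 µM, then 40% or more on retest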
Ecoli WT expand = growth inhibitors of wild-type E. coli, primary screen, strain BW25113, expanded library, OD600; OD600 absorbance; growth inhibition, % at 100 µM; 98,000 tested, 0.15% active; AID 710, 2007;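 active = growth inhibition above about 50% at one test dose, limit read from the data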;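 also: growth measured after 20 h incubation at 37 °C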
Ecoli tolC = growth inhibitors of E. coli tolC mutant, primary screen, strain BW25113 ΔtolC::kan, 384-well; growth inhibition, % at 10 µM (by protocol); 65,000 tested, 2.2% active; OD615;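 active = growth inhibition at or above a cutoff equal to the mean over every tested compound plus 3 SD, cut at about 60% in these data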;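 also: growth measured after 20 h incubation at 37 °C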
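Doses: one dose of 10 µM final / Material: E. coli BW25113 ΔtolC::kan, tolC deletion mutant strain / Buffer or medium: LB with kanamycin 50 µg/mL / Evaluation: percent growth inhibition / Detection: optical density read at 615 nm / Incubation: 37 °C, 20 h exposure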
* = called active by the depositor.

How did COc1ccc(Cn2c(=O)sc3ccccc32)cc1 do in these assays?
CD11b adhes enh: -2; Phagocyt inh: -2; Mac1 fbg inh: -13; Ecoli WT expand: 4; Ecoli tolC: 61*

How did Nc1cc(N)cc(-c2nc3ccccc3o2)c1 do in these assays?
Ecoli tolC: -9

What do the screens show for `FC(F)(F)c1n[nH]c(=S)n1/N=C/c1ccco1`?
CD11b adhes enh: -2; Phagocyt inh: -6; Mac1 fbg inh: 6

Results for CCOC(=O)c1c(C)[nH]c(C(=O)Cn2nnc(-c3ccccc3Cl)n2)c1C ?
CD11b adhes enh: 1; Phagocyt inh: -1; Mac1 fbg inh: -12; Ecoli WT expand: -2; Ecoli tolC: -9

What do the screens show for `COc1ccccc1-c1nnc2sc(COc3ccc(Cl)cc3)nn12`?
CD11b adhes enh: 0; Phagocyt inh: 0; Mac1 fbg inh: -13; Ecoli WT expand: -10; Ecoli tolC: 69*

What do the screens show for `O=C1CN(C(=O)c2ccc(Br)o2)C(c2ccc(F)cc2)c2cc(Cl)ccc2N1` (centres undefined)?
CD11b adhes enh: 2; Mac1 fbg inh: 6; Ecoli WT expand: -18; Ecoli tolC: 26

Results for CC1CCN(S(=O)(=O)c2ccc3c(c2)oc(=O)n3CC(=O)N2c3ccccc3CC2C)CC1 (centres undefined) ?
CD11b adhes enh: 1; Phagocyt inh: 0; Mac1 fbg inh: -6; Ecoli WT expand: -1; Ecoli tolC: 11

Results for Fc1ccc(CNc2nc(-c3ccco3)cc(C(F)(F)F)n2)cc1 ?
CD11b adhes enh: -2; Phagocyt inh: -2; Mac1 fbg inh: 2; Ecoli WT expand: 14; Ecoli tolC: 62*

Results for COc1ccccc1C(O)(C(=O)NN(C)c1ccccc1)c1ccccc1OC ?
CD11b adhes enh: -2; Mac1 fbg inh: -11

What do the screens show for `COc1ccc(C(C)(C)C)cc1NC(=S)NCCN1CCOCC1`?
CD11b adhes enh: 2; Phagocyt inh: -2; Mac1 fbg inh: 3

Results for Cc1ccsc1C(=O)Nc1nnc(-c2ccco2)o1 ?
CD11b adhes enh: 0; Phagocyt inh: 0; Mac1 fbg inh: -24; Ecoli WT expand: 85*; Ecoli tolC: 98*

How did CCOc1ccc(NS(=O)(=O)c2ccc(SC)cc2)cc1 do in these assays?
Ecoli WT expand: -9; Ecoli tolC: 73*

What do the screens show for `CCOc1ccccc1N1CCN(Cc2ccco2)CC1`?
CD11b adhes enh: -4; Phagocyt inh: 0; Mac1 fbg inh: -7; Ecoli WT expand: -4

How did CC(=O)Nc1ccc(C(=O)CSc2cc(C)c3cccc(C)c3n2)cc1 do in these assays?
Phagocyt inh: -2

How did O=c1c(-c2nc3ccccc3o2)c2oc3ccccc3n2c2ccccc12 do in these assays?
CD11b adhes enh: 120; Mac1 fbg inh: -33; Ecoli WT expand: -3; Ecoli tolC: 98*

How did O=C(NC(=S)NNC(=O)c1cccs1)c1ccco1 do in these assays?
Ecoli WT expand: 67*

How did Cc1ccc(S(=O)(=O)N2CCCCC2)cc1NS(=O)(=O)c1cccc(C(=O)O)c1 do in these assays?
Phagocyt inh: 4

What do the screens show for `O=C(COC(=O)CNC(=O)c1ccccc1)Nc1cccc(Br)c1`?
CD11b adhes enh: -4; Phagocyt inh: -1; Mac1 fbg inh: -19

What do the screens show for `Cc1oc(-c2ccc(Cl)cc2)nc1CN1CCCC(C(=O)NCc2cccnc2)C1` (centres undefined)?
CD11b adhes enh: -10; Phagocyt inh: 0; Mac1 fbg inh: 84*; Ecoli WT expand: -1; Ecoli tolC: 5

Results for COc1ccc(-c2nnc(NC(=O)c3cc(Cl)ccc3Cl)o2)cc1 ?
CD11b adhes enh: -2; Phagocyt inh: 0; Mac1 fbg inh: -11; Ecoli WT expand: 1; Ecoli tolC: 98*

Results for O=C(O)CCCCCNc1ccc2nsnc2c1[N+](=O)[O-] ?
CD11b adhes enh: -2; Phagocyt inh: 1; Mac1 fbg inh: 25

Results for COc1cccc(NC(=O)CCc2nc(-c3ccccc3F)no2)c1 ?
CD11b adhes enh: -2; Phagocyt inh: -2; Mac1 fbg inh: 4; Ecoli WT expand: 7

What do the screens show for `NC(N)=N/N=C/c1ccc(OCc2ccc(Cl)cc2)cc1`?
CD11b adhes enh: -5; Phagocyt inh: -2; Mac1 fbg inh: 23; Ecoli WT expand: 100*

What do the screens show for `CN(Cc1cc([N+](=O)[O-])c2cccnc2c1O)C1CCCCC1`?
Phagocyt inh: -4

How did O=C(Cn1c(C(=O)NCC2CCCO2)cc2sccc21)c1ccccc1 (centres undefined) do in these assays?
CD11b adhes enh: -1; Phagocyt inh: -2; Mac1 fbg inh: -13; Ecoli WT expand: 7; Ecoli tolC: 11

How did CCOc1ccccc1N1CCN(Cc2ccc(Br)s2)CC1 do in these assays?
CD11b adhes enh: 0; Phagocyt inh: 0; Mac1 fbg inh: -7; Ecoli WT expand: 23; Ecoli tolC: 97*

How did COc1ccccc1NS(=O)(=O)c1ccc(NN=C2CCCCC2)c([N+](=O)[O-])c1 do in these assays?
Phagocyt inh: 1

How did O=C(Cn1c(C(=O)NCc2ccco2)cc2sccc21)c1ccccc1 do in these assays?
CD11b adhes enh: -6; Phagocyt inh: 8; Mac1 fbg inh: -26; Ecoli WT expand: -20; Ecoli tolC: 65*

How did COCCCNC(=O)c1c(N)n(/N=C/c2ccccn2)c2nc3ccccc3nc12 do in these assays?
Ecoli WT expand: -6; Ecoli tolC: 5

Results for COc1ccc(C(=O)NN/C(C)=C/C(=O)C(F)(F)C(F)(F)C(F)(F)F)cc1 ?
Phagocyt inh: -3

Results for COc1ccc(-c2nnc(NC(=O)c3ccc(F)cc3)o2)cc1 ?
CD11b adhes enh: 2; Phagocyt inh: 0; Mac1 fbg inh: -16; Ecoli WT expand: 51*

Results for Cc1cc(Cl)ccc1NC(=S)NCC(C)C ?
Phagocyt inh: -5

How did Cc1ccc2nc(NC(=O)c3ccc(NS(=O)(=O)c4cccs4)cc3)sc2c1 do in these assays?
Phagocyt inh: -5

How did Cc1cccc(N2CCN(C(=O)c3ccc(N4CCCC4=O)cc3)CC2)c1C do in these assays?
CD11b adhes enh: -3; Phagocyt inh: 0; Mac1 fbg inh: 0; Ecoli WT expand: 0; Ecoli tolC: 15

How did Cc1cccc(OCc2nc(C#N)c(NCc3ccc4c(c3)OCO4)o2)c1 do in these assays?
CD11b adhes enh: 1; Phagocyt inh: 0; Mac1 fbg inh: 11; Ecoli WT expand: -19; Ecoli tolC: 79*

Results for COc1ccccc1Nc1nc(N)nc(CSC(=S)N2CC(C)CC(C)C2)n1 (centres undefined) ?
CD11b adhes enh: -4; Mac1 fbg inh: -9

Results for O=C(O)CCCN1C(=O)/C(=C/c2ccc(-c3nc4ccccc4s3)o2)SC1=S ?
CD11b adhes enh: 41; Phagocyt inh: 0; Mac1 fbg inh: 93*; Ecoli WT expand: 5
